Experimental data from different studies.
Compare with care: the assays were run in different laboratories.
Target: Carbonic anhydrase 2 (CA2, Homo sapiens, UniProt P00918)
Read-out: enzyme activity
Mode: inhibitor

For `CCOC(=O)N1CCC(=C2c3ccc(Cl)cc3CCc3cccnc32)CC1`, the IC50 was 13100 nM (absorbance; pH 7.4).
`CC(C)CNC(=S)N/N=C/c1ccc(N2CCC(O)CC2)cc1` gave an IC50 of 695 nM (absorbance).
The Ki of `NCCCC(=O)Nc1nnc(S(N)(=O)=O)s1` is reported as 65.7 nM (stopped-flow).
With `O=C(O)c1ccc(Nc2nc(-c3cc4cc(Br)ccc4oc3=O)cs2)cc1` the IC50 was 1290 nM (absorbance).
`CC[C@H]1OC(=O)[C@H](C)[C@@H](O[C@H]2C[C@@](C)(OC)[C@@H](O)[C@H](C)O2)[C@H](C)[C@@H](O[C@@H]2O[C@H](C)C[C@H](N(C)C)[C@H]2O)[C@](C)(O)C[C@@H](C)CN(C)[C@H](C)[C@@H](O)[C@]1(C)O` has an IC50 of 13000 nM (absorbance; pH 7.4).
The Ki of `CC1CCCCC1CC(=O)Nc1nnc(S(N)(=O)=O)s1` (stereo not drawn) is reported as 29.2 nM (stopped-flow).
`O=c1[nH]c(=O)n([C@H]2C[C@H](O)[C@@H](CO)O2)cc1/C=C/Br` has an IC50 of 11800 nM (absorbance; pH 7.4).
For `OC1CCN(c2ccc(/C=N/NC(=S)Nc3ccc(Br)cc3)cc2)CC1`, the IC50 was 332 nM (absorbance).
`Cc1cccc(CC(=O)Nc2nnc(S(N)(=O)=O)s2)c1` gave a Ki of 36.8 nM (stopped-flow).
`OC1CCN(c2ccc(/C=N/NC(=S)NCc3ccccc3)cc2)CC1` gave an IC50 of 504 nM (absorbance).
With `Cn1cnc([N+](=O)[O-])c1Sc1ncnc2nc[nH]c12` the IC50 was 20600 nM (absorbance; pH 7.4).
For `NS(=O)(=O)c1nnc(NC(=O)CCCC2CCCCC2)s1`, the Ki was 8.8 nM (stopped-flow).
`O=C(O)COCCN1CCN(C(c2ccccc2)c2ccc(Cl)cc2)CC1` (stereo not drawn) has an IC50 of 15200 nM (absorbance; pH 7.4).
The IC50 of `OC1CCN(c2ccc(/C=N/NC(=S)NCc3ccc(Cl)cc3)cc2)CC1` is reported as 374 nM (absorbance).
`COc1ccc2oc(=O)c(-c3csc(Nc4ccc(C(=O)O)cc4)n3)cc2c1` has an IC50 of 4610 nM (absorbance).
